This is an account of results in ChEMBL document CHEMBL1130821 (Bioorg Med Chem Lett, 1998).

Starred links: 1 amine or outer side, 2 acyl side, 3 side chain; linkers in the order of their positions; H or OH if unused. Non-standard residues stand in square brackets, D forms with d. Residues, ends and D or L forms follow the SMILES beside them. X1 = O=C([C@@H]1C(Cc2ccccc2)CCN1[*:1])[*:2]; NMeF = CN[C@@H](Cc1ccccc1)C(=O)O

The subject of test [1] is CHO. Put plainly: Compound was evaluated for the blockade of NKA-induced (neurokinin A) IPs hydrolysis in CHO cells. To be noted: Cricetulus griseus, read-out: pA2 (converted). Type of test: functional, cell-based. In outline:
(§1)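 Intact CHO cells transfected with the human tachykinin NK-1 receptor. Antagonism of agonist-stimulated phosphoinositide (IP) hydrolysis is expressed as pA2, or as pKB where antagonism was uncompetitive.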

The subject of test [2] is CHO. Put plainly: Compound was evaluated for the blockade of [Pro]SP-induced IPs hydrolysis in CHO cells. Type of test: functional, cell-based. The note with it: Cricetulus griseus, read-out: pA2 (converted). In outline:
as §1

Test [3] relates to CHO. Put plainly: Compound was evaluated for the blockade of [Pro]SP-induced cAMP formation in CHO cells. The class given is functional, cell-based. The note with it: Cricetulus griseus, read-out: pA2 (converted). The procedure, abridged: (§2)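 Intact CHO cells transfected with the human NK-1 receptor. Antagonist inhibition of agonist-stimulated cAMP formation is reported as pA2, or as pKB for uncompetitive antagonism.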
(cAMP levels reflect the balance of adenylyl cyclase and phosphodiesterase activity.)

A further test has as its target Substance-P receptor (Homo sapiens, UniProt P25103). Put plainly: Compound was evaluated for affinity towards human tachykinin NK-1 receptor expressed in CHO cells. The class given is cell-based.
Test [4] deals with CHO. Put plainly: Compound was evaluated for the inhibition of IPs hydrolysis on intact CHO cells expressing the human tachykinin NK-1 receptor. The note with it: Cricetulus griseus. The class given is functional, cell-based. In outline: as §1
For test [5], the system named is CHO. Put plainly: Compound was evaluated for the inhibition of cAMP formation on intact CHO cells expressing the human tachykinin NK-1 receptor. Type of test: functional, cell-based. The note with it: Cricetulus griseus. In outline: as §2

Sequence of Substance-P receptor (P25103 whole entry): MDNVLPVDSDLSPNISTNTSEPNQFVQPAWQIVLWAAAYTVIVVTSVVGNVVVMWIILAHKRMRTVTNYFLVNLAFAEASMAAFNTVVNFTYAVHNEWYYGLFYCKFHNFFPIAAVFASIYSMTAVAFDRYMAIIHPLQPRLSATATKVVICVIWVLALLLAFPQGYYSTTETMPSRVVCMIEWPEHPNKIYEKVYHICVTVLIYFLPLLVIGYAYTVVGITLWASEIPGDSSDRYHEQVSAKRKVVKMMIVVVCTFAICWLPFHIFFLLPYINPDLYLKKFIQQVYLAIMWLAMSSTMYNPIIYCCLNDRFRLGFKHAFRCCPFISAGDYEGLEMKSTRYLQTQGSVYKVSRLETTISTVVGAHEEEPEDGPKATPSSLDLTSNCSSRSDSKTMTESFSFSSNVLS

One may read the Ki as a measure of affinity in units of concentration, obtained from inhibition or displacement. Lower therefore signals tighter binding. Regarding `CC(C)C[C@@H](C(=O)N[C@@H](Cc1c[nH]c2ccccc12)C(N)=O)N1CC[C@@]2(CCCN2C(=O)[C@H](Cc2ccc(O)cc2)NC(=O)[C@H](Cc2ccccc2)NC(=O)[C@H](CCCCN)NC(=O)[C@H](CC(N)=O)NC(=O)[C@@H]2CCCN2C(=O)[C@H](CC(=O)O)NC(=O)[C@H](C)NC(=O)[C@@H]2CCC(=O)N2)C1=O`, the Kb is 12.6 nM in the test with CHO [1], 63.1 nM with CHO [2] and 15.8 nM with CHO [3]. The compound further gave an inhibitory constant (Ki) at Substance-P receptor of 56 nM.
By EC50 is commonly meant the concentration at which the effect is half-maximal. High values mean a need for much substance, low ones an effect from little substance. On to `CSCC[C@H](NC(=O)[C@H](CC(C)C)NC(=O)[C@@H]1CCCN1C(=O)[C@H](Cc1ccccc1)NC(=O)[C@H](Cc1ccccc1)NC(=O)[C@H](CCC(N)=O)NC(=O)[C@H](CCC(N)=O)NC(=O)[C@@H]1CCCN1C(=O)[C@H](CCCCN)NC(=O)[C@@H]1CCCN1C(=O)[C@@H](N)CCCN=C(N)N)C(N)=O`, for which the concentration giving a half-maximal response (EC50) came out at 1.2 nM in the test on CHO [4] and 10 nM in the test with CHO [5]. On Substance-P receptor, this compound yielded a Ki of 1.1 nM.
With `CN(C(=O)[C@@H]1CCCN1C(=O)[C@H](Cc1ccccc1)NC(=O)[C@H](Cc1ccccc1)NC(=O)[C@H](CCC(N)=O)NC(=O)[C@H](CCC(N)=O)NC(=O)[C@@H]1CCCN1C(=O)[C@H](CCCCN)NC(=O)[C@@H]1CCCN1C(=O)[C@@H](N)CCCN=C(N)N)[C@@H](Cc1ccccc1)C(=O)N[C@@H](Cc1c[nH]c2ccccc12)C(N)=O` (H-RPKPQQFFP[NMeF]W-NH2), the results for the Kb in the test with CHO [1], with CHO [2] and in the test on CHO [3] were 398 nM, 347 nM and 115 nM, respectively. The compound further displayed a Ki on Substance-P receptor of 110 nM.
Take `NCCCC[C@H](NC(=O)[C@@H]1CCCN1C(=O)[C@@H](N)CCCN=C(N)N)C(=O)N1CCC[C@H]1C(=O)N[C@@H](CCC(N)=O)C(=O)N[C@@H](CCC(N)=O)C(=O)N[C@@H](Cc1ccccc1)C(=O)N[C@@H](Cc1ccccc1)C(=O)N1CCC[C@H]1C(=O)N1CCC(Cc2ccccc2)[C@H]1C(=O)N[C@@H](Cc1c[nH]c2ccccc12)C(N)=O` (some centres not stated) (H-RPKPQQFFP[X1]W-NH2): the Kb was 10 nM in the test with CHO [1], 25.1 nM in the test with CHO [2] and 18.2 nM in the test on CHO [3]. The compound further yielded a Ki on Substance-P receptor of 79 nM.
For `CSCC[C@H](NC(=O)[C@H](CC(C)C)NC(=O)CNC(=O)[C@@H](NC(=O)[C@H](Cc1ccccc1)NC(=O)[C@H](CO)NC(=O)[C@H](CC(=O)O)NC(=O)[C@@H](NC(=O)[C@H](CCCCN)NC(=O)[C@@H](N)Cc1c[nH]cn1)[C@@H](C)O)C(C)C)C(N)=O` [NEUROKININ A], the concentration for a half-maximal effect (EC50) in the test with CHO [4] came out at 8 nM; with CHO [5] it was 1240 nM.
